In ChEMBL document CHEMBL5576157, “"Seasoning" antimalarial drugs' action: chloroquine bile salts as novel triple-stage antiplasmodial hits” (RSC Med Chem, 2024):
Activity calls are given as the source filed them. The rule behind the calls is not given here.

Columns and labels:
[1] = Stability of compound assessed as degradation temperature at 25 to 500 degreeC under N2 gas by thermogravimetric analysis; format: physicochemical
Outline: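 Thermogravimetric analysis heated samples from 25 to 500 °C at 5 °C/min under N2 flowing at 50 mL·min⁻¹.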

Plasmodium falciparum [2] = test: Antimalarial activity against stage III gametocytes of Plasmodium falciparum 3D7 expressing GFP infected erythrocytes assessed inhibition of gametocyte level at 10 uM after 72 hrs followed by compound washout and measured after 24 hrs by Giemsa-staining based microscopic analysis relative to control; format: functional; conditions: 3D7, Erythrocyte
Outline: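 P. falciparum 3D7HT-GFP was sorbitol-synchronized, and schizonts were Percoll-purified and cultured at 3% hematocrit until stage III gametocytes appeared. Microcultures of 1 mL (1-2% gametocytemia, 2.5% hematocrit) got 10 µM compound or DMSO (<0.3%) for 72 h, then compound-free medium for 24 h. Stage IV/V gametocytes were counted per 3000 RBC on Giemsa smears, in duplicate by two microscopists. Inhibition = 100 − (treated/drug-free control ×100).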

Erythrocyte = test: Hemolytic activity in RBC (unknown origin) assessed as hemolysis at 10 uM incubated for 1 hr by microplate reader assay; format: toxicity, cell-based; conditions: human
Outline: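 Human blood had plasma removed by spinning. RBC were washed three times in 0.01 M PBS pH 7.4 and set to 6% hematocrit. They were mixed with an equal volume of compound at 20 µM in PBS with 1.3% DMSO and kept 1 h at 37 °C, then spun. Supernatant A450 was read. Hemolysis % was scaled between PBS/0.65% DMSO (negative) and 1% Triton X-100 (positive).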

Plasmodium falciparum [3] = test: Antimalarial activity against blood stage chloroquine-sensitive Plasmodium falciparum 3D7 expressing GFP infected in erythrocytes assessed as inhibition of parasite growth at 10 uM incubated for 72 hrs by flow cytometry analysis relative to control; format: functional; conditions: 3D7, Erythrocyte
Outline: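 Unsynchronized P. falciparum 3D7-GFP culture (0,6% hematocrit, 0,5% parasitaemia) was exposed to 10 µM compound for 72 h at 37 °C and 5% CO2. Growth was read by flow cytometry of GFP (Fl-1, 488 nm excitation), counting 20,000–40,000 erythrocytes per well.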

Huh-7 = test: Cytotoxicity against human Huh-7 cells assessed as reduction in cell viability at 10 uM by AlamarBlue assay; format: toxicity, cell-based; conditions: huh-7, 10 µM
Outline: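 Huh-7 hepatoma cells were cultured in RPMI with 10% FCS, non-essential amino acids, glutamine, penicillin/streptomycin and 10 mM HEPES pH 7, at 37 °C and 5% CO2, within the liver-stage infection setup. Viability was read by AlamarBlue following the manufacturer's protocol.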

Plasmodium berghei = test: Antimalarial activity against Plasmodium berghei sporozoites expressing firefly luciferase infected in human Huh-7 cells assessed reduction in parasite growth at 10 uM preincubated for 1 hr followed by infection and measured after 48 hrs by luminescence analysis; format: functional, organism-based; conditions: time 49.0 hrs
Outline: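 Huh-7 hepatoma cells were grown in RPMI with 10% FCS, non-essential amino acids, glutamine, penicillin/streptomycin and 10 mM HEPES pH 7, at 37 °C and 5% CO2. Cells were seeded at 1.2×10⁴/well the day before. Compound medium was added ~1 h before infection with firefly luciferase P. berghei sporozoites freshly dissected from mosquito salivary glands, then spun at 1700 g for 5 min. Parasite load was read at 48 h by lysate luminescence after luciferin addition.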

Plasmodium falciparum [4] = test: Antimalarial activity against blood stage chloroquine-sensitive Plasmodium falciparum 3D7 expressing GFP infected in erythrocytes assessed as reduction in parasitemia incubated for 72 hrs by flow cytometry analysis; format: functional, organism-based; conditions: 3D7, Erythrocyte
Outline: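 Growth was read by flow cytometry on the GFP channel (488 nm excitation), counting 20,000–40,000 RBC per well. IC50 values were fitted from the curves and reported as the mean of at least three experiments, each in duplicate.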

Plasmodium falciparum [5] = test: Antimalarial activity against blood stage chloroquine-resistant Plasmodium falciparum Dd2 infected in erythrocytes assessed as reduction in parasitemia incubated for 72 hrs by flow cytometry analysis; format: functional, organism-based; conditions: Dd2, Erythrocyte

Compound | T [1] | inhibition at 10 µM (Plasmodium falciparum [2]) | Activity (Erythrocyte) | inhibition at 10 µM (Plasmodium falciparum [3]) | Activity (Huh-7) | Activity (Plasmodium berghei) | IC50 (Plasmodium falciparum [4]) | IC50 (Plasmodium falciparum [5])
CCN(CC)CCCC(C)Nc1ccnc2cc(Cl)ccc12.C[C@H](CCC(=O)O)[C@H]1CC[C@H]2[C@@H]3[C@H](O)C[C@@H]4C[C@H](O)CC[C@]4(C)[C@H]3CC[C@]12C | 255 °C | 87% | Non-Toxic | 97% | Non-Toxic | – | – | –
CCN(CC)CCCC(C)Nc1ccnc2cc(Cl)ccc12.C[C@H](CCC(=O)NCC(=O)O)[C@H]1CC[C@H]2[C@@H]3[C@H](O)C[C@@H]4C[C@H](O)CC[C@]4(C)[C@H]3C[C@H](O)[C@]12C | 361 °C | 86% | Non-Toxic | 97% | Non-Toxic | – | – | –
COc1cc(NC(C)CCCN)c2ncccc2c1.C[C@H](CCC(=O)O)[C@H]1CC[C@H]2[C@@H]3CC[C@@H]4C[C@H](O)CC[C@]4(C)[C@H]3CC[C@]12C [listing 1 of 2 here] | – | – | – | – | – | Active | – | –
C[C@H](CCC(=O)O)[C@H]1CC[C@H]2[C@@H]3CC[C@@H]4C[C@H](O)CC[C@]4(C)[C@H]3CC[C@]12C [LITHOCHOLIC ACID] | 355 °C | 65% | Non-Toxic | – | – | – | – | –
CCN(CC)CCCC(C)Nc1ccnc2cc(Cl)ccc12.C[C@H](CCC(=O)O)[C@H]1CC[C@H]2[C@@H]3[C@H](O)C[C@@H]4C[C@H](O)CC[C@]4(C)[C@H]3C[C@H](O)[C@]12C | 253 °C | 88% | Non-Toxic | 97% | Non-Toxic | – | – | –
COc1cc(NC(C)CCCN)c2ncccc2c1.C[C@H](CCC(=O)O)[C@H]1CC[C@H]2[C@@H]3CC[C@@H]4C[C@H](O)CC[C@]4(C)[C@H]3C[C@H](O)[C@]12C | 348 °C | 86% | Non-Toxic | 82% | Non-Toxic | – | 600 nM | –
CCN(CC)CCCC(C)Nc1ccnc2cc(Cl)ccc12.C[C@H](CCC(=O)O)[C@H]1CC[C@H]2[C@@H]3CC[C@@H]4C[C@H](O)CC[C@]4(C)[C@H]3CC[C@]12C [listing 1 of 2 here] | – | – | – | – | – | Active | – | –
COc1cc(NC(C)CCCN)c2ncccc2c1.C[C@H](CCC(=O)NCC(=O)O)[C@H]1CC[C@H]2[C@@H]3[C@H](O)C[C@@H]4C[C@H](O)CC[C@]4(C)[C@H]3C[C@H](O)[C@]12C | 255 °C | 81% | Non-Toxic | 82% | Non-Toxic | – | 384 nM | –
COc1cc(NC(C)CCCN)c2ncccc2c1.C[C@H](CCC(=O)O)[C@H]1CC[C@H]2[C@@H]3[C@H](O)C[C@@H]4C[C@H](O)CC[C@]4(C)[C@H]3C[C@H](O)[C@]12C | 359 °C | 91% | Non-Toxic | 82% | Non-Toxic | – | 589 nM | –
CCN(CC)CCCC(C)Nc1ccnc2cc(Cl)ccc12.C[C@H](CCC(=O)O)[C@H]1CC[C@H]2[C@@H]3CC[C@@H]4C[C@H](O)CC[C@]4(C)[C@H]3CC[C@]12C [listing 2 of 2 here] | 367 °C | 90% | Non-Toxic | 97% | Non-Toxic | – | – | –
C[C@H](CCC(=O)O)[C@H]1CC[C@H]2[C@@H]3CC[C@@H]4C[C@H](O)CC[C@]4(C)[C@H]3C[C@H](O)[C@]12C [DEOXYCHOLIC ACID] | 357 °C | 42% | Non-Toxic | – | – | – | – | –
COc1cc(NC(C)CCCN)c2ncccc2c1.C[C@H](CCC(=O)O)[C@H]1CC[C@H]2[C@@H]3[C@H](O)C[C@@H]4C[C@H](O)CC[C@]4(C)[C@H]3CC[C@]12C | 366 °C | 80% | Non-Toxic | 82% | Non-Toxic | – | 380 nM | –
C[C@H](CCC(=O)NCC(=O)O)[C@H]1CC[C@H]2[C@@H]3[C@H](O)C[C@@H]4C[C@H](O)CC[C@]4(C)[C@H]3C[C@H](O)[C@]12C [GLYCOCHOLIC ACID] | 328 °C | 41% | Non-Toxic | – | – | – | – | –
COc1cc(NC(C)CCCN)c2ncccc2c1.C[C@H](CCC(=O)O)[C@H]1CC[C@H]2[C@@H]3CC[C@@H]4C[C@H](O)CC[C@]4(C)[C@H]3CC[C@]12C [listing 2 of 2 here] | 253 °C | 83% | Non-Toxic | 82% | Non-Toxic | – | 424 nM | –
CCN(CC)CCCC(C)Nc1ccnc2cc(Cl)ccc12.O=P(O)(O)O.O=P(O)(O)O (centres undefined) [CHLOROQUINE PHOSPHATE] | – | 72% | Non-Toxic | 98% | – | – | – | –
C[C@H](CCC(=O)O)[C@H]1CC[C@H]2[C@@H]3[C@H](O)C[C@@H]4C[C@H](O)CC[C@]4(C)[C@H]3C[C@H](O)[C@]12C [CHOLIC ACID] | 360 °C | 39% | Non-Toxic | – | – | – | – | –
CCN(CC)CCCC(C)Nc1ccnc2cc(Cl)ccc12.C[C@H](CCC(=O)O)[C@H]1CC[C@H]2[C@@H]3CC[C@@H]4C[C@H](O)CC[C@]4(C)[C@H]3C[C@H](O)[C@]12C | 242 °C | 86% | Non-Toxic | 97% | Non-Toxic | – | – | –
C[C@H](CCC(=O)NCCCCNc1ccnc2cc(Cl)ccc12)[C@H]1CC[C@H]2[C@@H]3[C@H](O)C[C@@H]4C[C@H](O)CC[C@]4(C)[C@H]3C[C@H](O)[C@]12C | 250 °C | 91% | Non-Toxic | – | Non-Toxic | Active | 108 nM | 562 nM
COc1cc(NC(C)CCCN)c2ncccc2c1.O=P(O)(O)O.O=P(O)(O)O (centres undefined) [PRIMAQUINE PHOSPHATE] | – | 93% | Non-Toxic | 83% | – | – | 415 nM | 464 nM
